Measured values taken from ChEMBL document CHEMBL1275272, “Synthesis, characterization and antimicrobial activity of some disubstituted 1,3,4-oxadiazoles carrying 2-(aryloxymethyl)phenyl moiety” (2010).

How the values were obtained:
Type in all cases: functional
Talaromyces marneffei = assay: Antifungal activity against Penicillium marneffei after 16 to 18 hrs by serial dilution method; settings: for MIC: Talaromyces marneffei
How it was run: (§1)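 The test compound was dissolved in DMF and serially diluted. A standard drop of the prepared microbial culture was added to each dilution, and tubes were incubated at 37 °C for 16–18 h. MIC was taken as the highest dilution that stayed clear with no visible turbidity.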

Staphylococcus aureus = assay: Antibacterial activity against Staphylococcus aureus after 16 to 18 hrs by serial dilution method; settings: for MIC: Staphylococcus aureus; how it was run: as §1
Klebsiella pneumoniae = assay: Antibacterial activity against Klebsiella pneumoniae after 16 to 18 hrs by serial dilution method; settings: for MIC: Klebsiella pneumoniae
Escherichia coli = assay: Antibacterial activity against Escherichia coli after 16 to 18 hrs by serial dilution method; settings: for MIC: Escherichia coli; how it was run: as §1
Aspergillus fumigatus = assay: Antifungal activity against Aspergillus fumigatus after 16 to 18 hrs by serial dilution method; settings: for MIC: Aspergillus fumigatus
[1] = test system: Trichophyton mentagrophytes; assay: Antifungal activity against Trichophyton mentagrophytes after 16 to 18 hrs by serial dilution method; settings: for MIC: Trichophyton mentagrophytes
Pseudomonas aeruginosa = assay: Antibacterial activity against Pseudomonas aeruginosa after 16 to 18 hrs by serial dilution method; settings: for MIC: Pseudomonas aeruginosa; how it was run: as §1
Aspergillus flavus = assay: Antifungal activity against Aspergillus flavus after 16 to 18 hrs by serial dilution method; settings: for MIC: Aspergillus flavus; how it was run: as §1

Cc1cc(C)cc(-c2nnc(-c3ccccc3COc3ccc(Cl)cc3)o2)c1
12.5 µg/mL: MIC (Talaromyces marneffei) | MIC (Staphylococcus aureus) | MIC (Klebsiella pneumoniae) | MIC (Escherichia coli) | MIC (Aspergillus fumigatus) | MIC [1] | MIC (Pseudomonas aeruginosa) | MIC (Aspergillus flavus)
11 mm: inhibition zone (IZ) (Talaromyces marneffei) | inhibition zone (IZ) (Staphylococcus aureus) | inhibition zone (IZ) (Klebsiella pneumoniae) | inhibition zone (IZ) (Escherichia coli) | inhibition zone (IZ) (Aspergillus fumigatus) | inhibition zone (IZ) [1] | inhibition zone (IZ) (Pseudomonas aeruginosa) | inhibition zone (IZ) (Aspergillus flavus)

FC(F)(F)c1cccc(NCn2nc(-c3ccccc3COc3ccc(Cl)cc3)oc2=S)c1
16 mm: inhibition zone (IZ) (Talaromyces marneffei) | inhibition zone (IZ) (Staphylococcus aureus) | inhibition zone (IZ) (Klebsiella pneumoniae) | inhibition zone (IZ) (Escherichia coli) | inhibition zone (IZ) (Aspergillus fumigatus) | inhibition zone (IZ) [1] | inhibition zone (IZ) (Pseudomonas aeruginosa) | inhibition zone (IZ) (Aspergillus flavus)
6.25 µg/mL: MIC (Talaromyces marneffei) | MIC (Staphylococcus aureus) | MIC (Klebsiella pneumoniae) | MIC (Escherichia coli) | MIC (Aspergillus fumigatus) | MIC [1] | MIC (Pseudomonas aeruginosa) | MIC (Aspergillus flavus)

Cc1ccc(OCc2ccccc2-c2nnc(SCc3ccc(Cl)cc3Cl)o2)cc1
16 mm: inhibition zone (IZ) (Talaromyces marneffei) | inhibition zone (IZ) (Staphylococcus aureus) | inhibition zone (IZ) (Klebsiella pneumoniae) | inhibition zone (IZ) (Escherichia coli) | inhibition zone (IZ) (Aspergillus fumigatus) | inhibition zone (IZ) [1] | inhibition zone (IZ) (Pseudomonas aeruginosa) | inhibition zone (IZ) (Aspergillus flavus)
6.25 µg/mL: MIC (Talaromyces marneffei) | MIC (Staphylococcus aureus) | MIC (Klebsiella pneumoniae) | MIC (Escherichia coli) | MIC (Aspergillus fumigatus) | MIC [1] | MIC (Pseudomonas aeruginosa) | MIC (Aspergillus flavus)

Clc1ccc(OCc2ccccc2-c2nnc(SCc3ccc(Cl)cc3Cl)o2)cc1
16 mm: inhibition zone (IZ) (Talaromyces marneffei) | inhibition zone (IZ) (Staphylococcus aureus) | inhibition zone (IZ) (Klebsiella pneumoniae) | inhibition zone (IZ) (Escherichia coli) | inhibition zone (IZ) (Aspergillus fumigatus) | inhibition zone (IZ) [1] | inhibition zone (IZ) (Pseudomonas aeruginosa) | inhibition zone (IZ) (Aspergillus flavus)
6.25 µg/mL: MIC (Talaromyces marneffei) | MIC (Staphylococcus aureus) | MIC (Klebsiella pneumoniae) | MIC (Escherichia coli) | MIC (Aspergillus fumigatus) | MIC [1] | MIC (Pseudomonas aeruginosa) | MIC (Aspergillus flavus)

CCSc1nnc(-c2ccccc2COc2cccc(C)c2)o1
25 µg/mL: MIC (Talaromyces marneffei) | MIC (Staphylococcus aureus) | MIC (Klebsiella pneumoniae) | MIC (Escherichia coli) | MIC (Aspergillus fumigatus) | MIC [1] | MIC (Pseudomonas aeruginosa) | MIC (Aspergillus flavus)
<10 mm: inhibition zone (IZ) (Talaromyces marneffei) | inhibition zone (IZ) (Staphylococcus aureus) | inhibition zone (IZ) (Klebsiella pneumoniae) | inhibition zone (IZ) (Escherichia coli) | inhibition zone (IZ) (Aspergillus fumigatus) | inhibition zone (IZ) [1] | inhibition zone (IZ) (Pseudomonas aeruginosa) | inhibition zone (IZ) (Aspergillus flavus)

Clc1ccc(OCc2ccccc2-c2nnc(-c3cccc4ncccc34)o2)cc1
25 µg/mL: MIC (Talaromyces marneffei) | MIC (Staphylococcus aureus) | MIC (Klebsiella pneumoniae) | MIC (Escherichia coli) | MIC (Aspergillus fumigatus) | MIC [1] | MIC (Pseudomonas aeruginosa) | MIC (Aspergillus flavus)
<10 mm: inhibition zone (IZ) (Talaromyces marneffei) | inhibition zone (IZ) (Staphylococcus aureus) | inhibition zone (IZ) (Klebsiella pneumoniae) | inhibition zone (IZ) (Escherichia coli) | inhibition zone (IZ) (Aspergillus fumigatus) | inhibition zone (IZ) [1] | inhibition zone (IZ) (Pseudomonas aeruginosa) | inhibition zone (IZ) (Aspergillus flavus)

Cc1ccccc1OCc1ccccc1-c1nnc(-c2cccc(Br)c2)o1
<10 mm: inhibition zone (IZ) (Talaromyces marneffei) | inhibition zone (IZ) (Staphylococcus aureus) | inhibition zone (IZ) (Klebsiella pneumoniae) | inhibition zone (IZ) (Escherichia coli) | inhibition zone (IZ) (Aspergillus fumigatus) | inhibition zone (IZ) [1] | inhibition zone (IZ) (Pseudomonas aeruginosa) | inhibition zone (IZ) (Aspergillus flavus)
25 µg/mL: MIC (Talaromyces marneffei) | MIC (Staphylococcus aureus) | MIC (Klebsiella pneumoniae) | MIC (Escherichia coli) | MIC (Aspergillus fumigatus) | MIC [1] | MIC (Pseudomonas aeruginosa) | MIC (Aspergillus flavus)

Cc1ccc(OCc2ccccc2-c2nnc(-c3ccccc3)o2)cc1
25 µg/mL: MIC (Talaromyces marneffei) | MIC (Staphylococcus aureus) | MIC (Klebsiella pneumoniae) | MIC (Escherichia coli) | MIC (Aspergillus fumigatus) | MIC [1] | MIC (Pseudomonas aeruginosa) | MIC (Aspergillus flavus)
<10 mm: inhibition zone (IZ) (Talaromyces marneffei) | inhibition zone (IZ) (Staphylococcus aureus) | inhibition zone (IZ) (Klebsiella pneumoniae) | inhibition zone (IZ) (Escherichia coli) | inhibition zone (IZ) (Aspergillus fumigatus) | inhibition zone (IZ) [1] | inhibition zone (IZ) (Pseudomonas aeruginosa) | inhibition zone (IZ) (Aspergillus flavus)

Cc1ccccc1OCc1ccccc1-c1nn(CN2CCOCC2)c(=S)o1
12.5 µg/mL: MIC (Talaromyces marneffei) | MIC (Staphylococcus aureus) | MIC (Klebsiella pneumoniae) | MIC (Escherichia coli) | MIC (Aspergillus fumigatus) | MIC [1] | MIC (Pseudomonas aeruginosa) | MIC (Aspergillus flavus)
11 mm: inhibition zone (IZ) (Talaromyces marneffei) | inhibition zone (IZ) (Staphylococcus aureus) | inhibition zone (IZ) (Klebsiella pneumoniae) | inhibition zone (IZ) (Escherichia coli) | inhibition zone (IZ) (Aspergillus fumigatus) | inhibition zone (IZ) [1] | inhibition zone (IZ) (Pseudomonas aeruginosa) | inhibition zone (IZ) (Aspergillus flavus)

Cc1cccc(OCc2ccccc2-c2nnc(-c3ccc(Cl)cc3)o2)c1
25 µg/mL: MIC (Talaromyces marneffei) | MIC (Staphylococcus aureus) | MIC (Klebsiella pneumoniae) | MIC (Escherichia coli) | MIC (Aspergillus fumigatus) | MIC [1] | MIC (Pseudomonas aeruginosa) | MIC (Aspergillus flavus)
<10 mm: inhibition zone (IZ) (Talaromyces marneffei) | inhibition zone (IZ) (Staphylococcus aureus) | inhibition zone (IZ) (Klebsiella pneumoniae) | inhibition zone (IZ) (Escherichia coli) | inhibition zone (IZ) (Aspergillus fumigatus) | inhibition zone (IZ) [1] | inhibition zone (IZ) (Pseudomonas aeruginosa) | inhibition zone (IZ) (Aspergillus flavus)

Cc1ccccc1OCc1ccccc1-c1nnc(SCc2ccccc2)o1
25 µg/mL: MIC (Talaromyces marneffei) | MIC (Staphylococcus aureus) | MIC (Klebsiella pneumoniae) | MIC (Escherichia coli) | MIC (Aspergillus fumigatus) | MIC [1] | MIC (Pseudomonas aeruginosa) | MIC (Aspergillus flavus)
<10 mm: inhibition zone (IZ) (Talaromyces marneffei) | inhibition zone (IZ) (Staphylococcus aureus) | inhibition zone (IZ) (Klebsiella pneumoniae) | inhibition zone (IZ) (Escherichia coli) | inhibition zone (IZ) (Aspergillus fumigatus) | inhibition zone (IZ) [1] | inhibition zone (IZ) (Pseudomonas aeruginosa) | inhibition zone (IZ) (Aspergillus flavus)

CCSc1nnc(-c2ccccc2COc2ccc(C)cc2)o1
<10 mm: inhibition zone (IZ) (Talaromyces marneffei) | inhibition zone (IZ) (Staphylococcus aureus) | inhibition zone (IZ) (Klebsiella pneumoniae) | inhibition zone (IZ) (Escherichia coli) | inhibition zone (IZ) (Aspergillus fumigatus) | inhibition zone (IZ) [1] | inhibition zone (IZ) (Pseudomonas aeruginosa) | inhibition zone (IZ) (Aspergillus flavus)
25 µg/mL: MIC (Talaromyces marneffei) | MIC (Staphylococcus aureus) | MIC (Klebsiella pneumoniae) | MIC (Escherichia coli) | MIC (Aspergillus fumigatus) | MIC [1] | MIC (Pseudomonas aeruginosa) | MIC (Aspergillus flavus)

Clc1ccc(OCc2ccccc2-c2nnc(-c3ccc(Cl)cc3)o2)cc1
<10 mm: inhibition zone (IZ) (Talaromyces marneffei) | inhibition zone (IZ) (Staphylococcus aureus) | inhibition zone (IZ) (Klebsiella pneumoniae) | inhibition zone (IZ) (Escherichia coli) | inhibition zone (IZ) (Aspergillus fumigatus) | inhibition zone (IZ) [1] | inhibition zone (IZ) (Pseudomonas aeruginosa) | inhibition zone (IZ) (Aspergillus flavus)
25 µg/mL: MIC (Talaromyces marneffei) | MIC (Staphylococcus aureus) | MIC (Klebsiella pneumoniae) | MIC (Escherichia coli) | MIC (Aspergillus fumigatus) | MIC [1] | MIC (Pseudomonas aeruginosa) | MIC (Aspergillus flavus)

Clc1ccc(CSc2nnc(-c3ccccc3COc3ccc(Cl)cc3)o2)cc1
11 mm: inhibition zone (IZ) (Talaromyces marneffei) | inhibition zone (IZ) (Staphylococcus aureus) | inhibition zone (IZ) (Klebsiella pneumoniae) | inhibition zone (IZ) (Escherichia coli) | inhibition zone (IZ) (Aspergillus fumigatus) | inhibition zone (IZ) [1] | inhibition zone (IZ) (Pseudomonas aeruginosa) | inhibition zone (IZ) (Aspergillus flavus)
12.5 µg/mL: MIC (Talaromyces marneffei) | MIC (Staphylococcus aureus) | MIC (Klebsiella pneumoniae) | MIC (Escherichia coli) | MIC (Aspergillus fumigatus) | MIC [1] | MIC (Pseudomonas aeruginosa) | MIC (Aspergillus flavus)

COc1cc(-c2nnc(-c3ccccc3COc3ccc(C)cc3)o2)cc(OC)c1OC
11 mm: inhibition zone (IZ) [1] | inhibition zone (IZ) (Aspergillus flavus)
16 mm: inhibition zone (IZ) (Talaromyces marneffei) | inhibition zone (IZ) (Staphylococcus aureus) | inhibition zone (IZ) (Klebsiella pneumoniae) | inhibition zone (IZ) (Escherichia coli) | inhibition zone (IZ) (Aspergillus fumigatus) | inhibition zone (IZ) (Pseudomonas aeruginosa)
12.5 µg/mL: MIC [1] | MIC (Aspergillus flavus)
6.25 µg/mL: MIC (Talaromyces marneffei) | MIC (Staphylococcus aureus) | MIC (Klebsiella pneumoniae) | MIC (Escherichia coli) | MIC (Aspergillus fumigatus) | MIC (Pseudomonas aeruginosa)

Cc1ccc(OCc2ccccc2-c2nn(CNc3cccc(C(F)(F)F)c3)c(=S)o2)cc1
6.25 µg/mL: MIC (Talaromyces marneffei) | MIC (Staphylococcus aureus) | MIC (Klebsiella pneumoniae) | MIC (Escherichia coli) | MIC (Aspergillus fumigatus) | MIC [1] | MIC (Pseudomonas aeruginosa) | MIC (Aspergillus flavus)
16 mm: inhibition zone (IZ) (Talaromyces marneffei) | inhibition zone (IZ) (Staphylococcus aureus) | inhibition zone (IZ) (Klebsiella pneumoniae) | inhibition zone (IZ) (Escherichia coli) | inhibition zone (IZ) (Aspergillus fumigatus) | inhibition zone (IZ) [1] | inhibition zone (IZ) (Pseudomonas aeruginosa) | inhibition zone (IZ) (Aspergillus flavus)

Cc1cccc(CSc2nnc(-c3ccccc3COc3ccccc3C)o2)c1
16 mm: inhibition zone (IZ) (Aspergillus fumigatus)
6.25 µg/mL: MIC (Aspergillus fumigatus)
12.5 µg/mL: MIC (Talaromyces marneffei) | MIC (Staphylococcus aureus) | MIC (Klebsiella pneumoniae) | MIC (Escherichia coli) | MIC [1] | MIC (Pseudomonas aeruginosa) | MIC (Aspergillus flavus)
11 mm: inhibition zone (IZ) (Talaromyces marneffei) | inhibition zone (IZ) (Staphylococcus aureus) | inhibition zone (IZ) (Klebsiella pneumoniae) | inhibition zone (IZ) (Escherichia coli) | inhibition zone (IZ) [1] | inhibition zone (IZ) (Pseudomonas aeruginosa) | inhibition zone (IZ) (Aspergillus flavus)
